# HUVEC inhibit = inhibitors of HUVEC proliferation, primary screen, cell-based, 384-well; CellTiter-Glo luminescence, 72 h; hits give low values; viability, % at 10 µM (by protocol); 86,000 tested, 1.1% active; AID 648, 2007;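 active = viability at or below 30%; inactive = viability above 30%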
# ERa coact inh = ERα–SRC-1 coactivator interaction inhibitors, primary screen, biochemical, TR-FRET, ERα LBD, estradiol-bound; Estrogen receptor (Homo sapiens), P03372; TR-FRET ER-alpha LBD / SRC-1 peptide; inhibition, % at 25.6 µM; 86,000 tested, 1.7% active; AID 629, 2007; in the data active = inhibition above about 50%
# ERb SRC1 inh = inhibitors of ERβ-SRC1 coactivator interaction, primary screen, biochemical, TR-FRET, ERβ LBD, SRC-1 peptide; Estrogen receptor beta (Homo sapiens), Q92731; TR-FRET ER-beta LBD / SRC1-Cy5 peptide binding; receptor agonist-loaded with 1 µM estradiol; 86,000 tested, 1.3% active; inhibition, % at 25.6 µM;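 active = compounds whose percent inhibition of the receptor-coactivator binding signal exceeds about 50% in the single-dose screen, limit read from the data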
# Target sequence (Q92731 whole entry, looked up, the tested form may be a part): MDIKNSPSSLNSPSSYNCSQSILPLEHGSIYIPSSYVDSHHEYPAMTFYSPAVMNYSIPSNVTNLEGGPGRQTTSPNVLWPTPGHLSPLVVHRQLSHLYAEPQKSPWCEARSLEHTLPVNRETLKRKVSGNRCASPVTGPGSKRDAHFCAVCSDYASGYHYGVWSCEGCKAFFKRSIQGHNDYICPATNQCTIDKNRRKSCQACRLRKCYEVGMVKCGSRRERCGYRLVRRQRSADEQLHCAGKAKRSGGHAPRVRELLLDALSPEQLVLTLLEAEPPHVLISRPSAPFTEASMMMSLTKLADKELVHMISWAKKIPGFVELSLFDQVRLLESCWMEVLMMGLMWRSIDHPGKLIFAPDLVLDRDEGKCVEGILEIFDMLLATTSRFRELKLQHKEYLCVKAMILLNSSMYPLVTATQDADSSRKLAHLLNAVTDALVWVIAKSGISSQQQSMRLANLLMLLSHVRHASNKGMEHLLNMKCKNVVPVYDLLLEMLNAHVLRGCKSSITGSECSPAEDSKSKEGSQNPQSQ
# Lung fibro prol = antiproliferative effect on LL 47 fibroblasts – human, LL 47 cells, CellTiter-Glo luminescence, primary screen; LL 47 human lung fibroblast viability, ATP luminescence; hits give low values; viability, % at 10 µM; 85,000 tested, 1.1% active; AID 719, 2007;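 active = viability at or below 50% in the single dose screen; inactive = viability above 50%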;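 note: compound exposure lasted 72 h before the ATP readout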
#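 material = human LL 47 lung fibroblast cells | dosing = compounds added from tenfold dosing solution, 0.1% DMSO final | timing = overnight cell rest, 72 h compound treatment at 37 °C | measured by = CellTiter-Glo luminescence measuring cellular ATP | evaluation = % viability versus median cells-only luminescence | control set = cell-only wells, no compound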
# ERa SRC1 pot = enhancers of ERα–SRC-1 coactivator binding, primary screen, biochemical, TR-FRET, ERα LBD, low estradiol. TR-FRET ERalpha-LBD/SRC-Cy5 coactivator binding, 2 h; 100 = basal binding, no effect. coactivator binding (% of control), % at 25.6 µM. 86,000 tested, 1.3% active. Estrogen receptor (Homo sapiens), P03372. AID 639, 2007; in the data active = activity above about 200%;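 note: binding measured in presence of low estradiol as agonist stimulus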
# H69AR growth 86K = proliferation blockers of H69AR lung cancer cells, primary screen, cell-based, human, 86K library | H69AR lung tumor viability, ATP luminescence, 72 h; hits give low values | viability, % at 10 µM | 85,000 tested, 6% active | AID 598, 2007;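 active = viability at or below 40%; inactive = viability above 40%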;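 note: multidrug resistant small cell line overexpressing MRP-1 efflux transporter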
# Hits are given with their value; i = inactive; nt = no result given; [ ] = dose if it differs, or a comment. Shown are actives, neighbours in structure and some others; about 9.2% of the full set was active somewhere.
SMILES,HUVEC inhibit,ERa coact inh,ERb SRC1 inh,Lung fibro prol,ERa SRC1 pot,H69AR growth 86K
Cn1c(SCC(=O)N(C2CCCCC2)C2CCCCC2)nnc1-c1cccs1,i,i,i,i,i,20
Cc1ccc2c(c1)NCCO2,i,i,i,i,i,i
CCN(CC)CCNC(=O)c1c(O)c2cccc3c2n(c1=O)CCC3,i,i,i,i,i,31
COc1ccccc1N(C(C)=O)c1nc(C)cc(C)c1C#N,i,i,i,i,i,i
CCn1c(SCC(=O)Nc2ccccc2C)nnc1-c1ccccc1O,i,i,i,i,i,i
O=C(c1cc2ccccc2oc1=O)N(Cc1cccs1)Cc1cccs1,i,i,i,i,i,i
O=C(Nc1ccc(Cl)cc1)N1CCC(c2nc(-c3ccccc3Cl)no2)CC1,i,i,i,i,i,i
C=CCN(C(=O)CCC(=O)O)C1CC(=O)N(c2ccc(OCCC)cc2)C1=O (configuration not stated),i,i,i,i,i,i
COCCn1nnnc1CN1CCC(Cc2ccccc2)CC1,i,i,i,i,i,i
Cc1c(C(=O)N2CCCc3ccccc32)oc2ccc(S(=O)(=O)N3CCOCC3)cc12,i,i,i,i,i,i
COC(=O)c1ccc(Oc2cc(C)nc(SC)n2)cc1,i,i,i,i,i,30.1
Cc1cc(C)cc(N2CCCn3c2nc2c3c(=O)n(CCN3CCOCC3)c(=O)n2C)c1,i,i,i,i,i,i
COc1ccccc1CN(Cc1nc2ccccc2c(=O)[nH]1)C(=O)Nc1ccccc1C,i,i,i,i,i,i
COc1ccc(C(O)c2nccn2Cc2ccccc2)cc1OC (configuration not stated),i,i,i,i,i,i
COc1nc2cc(C)ccc2cc1-c1noc(-c2cccnc2)n1,i,50[fluorescence artefact?],i,i,i,i
c1cncc(Nc2nc(-c3ccncc3)cs2)c1,i,i,i,i,i,i
O=C(Oc1cccc(-c2cnc3ccccc3n2)c1)c1ccco1,i,i,i,i,311,i
CCOc1ccc2nc(COC(=O)c3ccco3)c(C(C)=O)[n+]([O-])c2c1,i,i,i,i,i,i
COc1cc(/C=c2\sc3nc(-c4ccncc4)nn3c2=O)ccc1OC(C)=O,i,68.0,i,i,i,i
CC1(C)Nc2ccc(O)cc2-c2c1ssc2=S,27,i,i,i,i,i
Oc1ccc(-c2nc(-c3ccc(O)c(O)c3)cs2)cc1,i,67.8[fluorescence artefact?],82.4,46.5,i,12.5
Oc1ccc2ccccc2c1CN1CCN(c2ccccc2)CC1,i,i,i,i,i,i
COc1ccc(C)cc1NC(=O)c1cc2c(CO)cnc(C)c2oc1=N,i,i,i,i,239[fluorescence artefact?],i
COC(=O)c1[nH]c2ccc(C)cc2c1NC(=O)CN1CCCc2ccccc21,i,77[fluorescence artefact?],54,i,i,i
CCOc1ccc2ccccc2c1C(=O)N1CCN(c2ccccc2)CC1,i,i,i,i,i,15
SMILES,HUVEC inhibit,ERa coact inh,ERb SRC1 inh,Lung fibro prol,ERa SRC1 pot,H69AR growth 86K
O=C(COC(=O)C(O)c1ccccc1)c1ccc2c(c1)OCCO2 (configuration not stated),i,i,i,i,421,i
CC(=O)Nc1nc(C)c(-c2csc(Nc3ccc(O)cc3)n2)s1,i,i,i,47.3,i,7.2
N#CC1=C(N)C(C#N)(C#N)C(c2ccncc2)C2CN(C(=O)OCc3ccccc3)CC=C12 (configuration not stated),i,i,i,i,i,7.7
CCn1c(SCC(=O)NC(=O)NCc2ccco2)nnc1-c1cccs1,i,i,i,i,i,i
CCc1ccc2[nH]c(=O)c(CN(Cc3ccccc3)Cc3nnnn3Cc3ccco3)cc2c1,i,i,i,i,i,21
C=CCn1c(SCC(=O)c2ccccc2)nnc1-c1ccc2c(c1)OCO2,i,i,i,i,i,i
CCN(Cc1ccccc1)C(=O)COC(=O)c1n[nH]c2ccccc12,i,i,i,i,i,i
CCOC(=O)C1=C(O)/C(=C/N(C)C)N=C1C,i,i,i,i,i,i
O=C(O)c1ccccc1C(=O)N1CCN(c2cccc(Cl)c2)CC1,i,i,i,i,i,i
Cc1cc(Cl)c(S(=O)(=O)Nc2ccc3c(c2)OCO3)cc1OCC(=O)NC1CCCCC1,i,i,i,i,i,i
COc1ccc(C2=CC(c3ccc(F)cc3)n3nnnc3N2)cc1 (configuration not stated),i,i,i,i,i,i
CCSc1nnc(-c2cccnc2)n1-c1ccc(Cl)c(C)c1,i,i,i,i,i,i
CCN(CC)c1nc(OCCNC(=O)Nc2ccccc2)nc(N(CC)CC)n1,i,i,i,i,i,i
Cc1ccccc1NC(=O)COC(=O)CN1C(=O)NC(C)(C)C1=O,i,i,i,i,i,i
COC(=O)c1cc(=O)n(CCc2ccc(OC)cc2)c(=Nc2ccc(F)c(Cl)c2)s1,21.9,i,i,i,i,1.7
CCCCN(CCCC)CCNC(=O)Cc1nc2c(c(=O)[nH]c(=O)n2C)n1C,i,i,i,i,i,i
COc1ccc(OC)c(NC(=O)COC(=O)c2ccc(-n3cnnn3)cc2)c1,i,i,i,i,i,i
Clc1ccc(Cc2nn3c(Cn4nnc5ccccc54)nnc3s2)cc1,i,i,i,i,i,nt
N#Cc1ccc(-c2ccco2)nc1SCc1ccccc1,i,i,i,i,i,25
CCCCCn1c(=O)[nH]c2cc(C(=O)NCc3ccc4c(c3)OCO4)ccc2c1=O,i,60.5[fluorescence artefact?],i,i,i,31.6
CCOC(=O)N1CCN(c2cc(=O)n(-c3ccccc3Cl)c(=O)[nH]2)CC1,i,i,74.5[fluorescence artefact?],i,i,i
COC(=O)c1[nH]c2ccccc2c1NC(=O)CN1CCN(C(=O)c2ccco2)CC1,i,i,i,i,i,18
COc1ccc(N2Cc3cccc(C(=O)NC(C)CCc4ccco4)c3C2=O)cc1 (configuration not stated),i,69[fluorescence artefact?],i,i,i,i
CCCCn1c2nc3ccccc3nc2c2c(=O)n(CCC)cnc21,i,i,i,i,i,i
COc1ccc(-c2csc(NC(=O)C3CCCCN3S(=O)(=O)c3ccccc3)n2)cc1 (configuration not stated),i,i,i,i,i,i
O=C1CC(c2ccsc2)c2cc3c(cc2N1)OCCO3 (configuration not stated),i,i,i,i,i,27

# Source: PubChem BioAssay
